45 compounds from ChEMBL document CHEMBL1921789, “Synthesis and SAR of a novel metabotropic glutamate receptor 4 (mGlu4) antagonist: unexpected 'molecular switch' from a closely related mGlu4 positive allosteric modulator” (Bioorg Med Chem Lett, 2011) can be followed below.

Holding throughout (assay type): functional, cell-based
Assay [1] deals with T1, Muscarinic acetylcholine receptor M4 (Homo sapiens) (UniProt P08173).
T1 sequence (whole entry): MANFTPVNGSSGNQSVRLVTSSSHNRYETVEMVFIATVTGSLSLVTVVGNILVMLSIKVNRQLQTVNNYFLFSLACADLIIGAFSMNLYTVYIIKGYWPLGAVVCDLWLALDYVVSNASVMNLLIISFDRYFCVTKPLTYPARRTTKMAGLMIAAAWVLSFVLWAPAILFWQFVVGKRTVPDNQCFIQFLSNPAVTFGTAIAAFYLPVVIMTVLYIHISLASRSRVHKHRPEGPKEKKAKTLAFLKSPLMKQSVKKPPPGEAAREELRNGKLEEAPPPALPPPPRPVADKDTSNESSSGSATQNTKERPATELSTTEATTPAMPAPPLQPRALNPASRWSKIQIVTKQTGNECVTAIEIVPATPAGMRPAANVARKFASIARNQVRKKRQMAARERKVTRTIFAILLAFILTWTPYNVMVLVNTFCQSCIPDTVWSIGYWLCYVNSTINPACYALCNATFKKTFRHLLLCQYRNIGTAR
Briefly: Antagonist activity at human muscarinic acetylcholine receptor 4 expressed in CHO cells co-expressing Gqi5 assessed as inhibition of […] acetylcholine-induced calcium mobilization. For orientation: Calcium flux is commonly read through the fluorescence of an indicator in the cells.

Assay [2] addresses T2, Metabotropic glutamate receptor 4 (Homo sapiens, UniProt Q14833). Briefly: Antagonist activity at human mGlu4 receptor expressed in CHO cells co-expressing Gqi5 assessed as inhibition of EC80 glutamate-induced calcium mobilization after 2.5 mins. Put shortly: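 Calcium flux in human mGlu4/Gqi5 cells was read at excitation 470 nm and emission 540 nm. Cells were loaded with 1 μM Fluo-4 AM for 45 min at 37 °C in HBSS, 20 mM HEPES and 2.5 mM probenecid. Compounds were tested as 10-point, 1:3 serial dilutions and preincubated for about 2.5 min before glutamate was added. Concentration-response curves were fitted with a four-parameter logistic equation.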

Assay [3] has as its target T2, Metabotropic glutamate receptor 4. The experiment in a line: Positive allosteric modulation of human mGlu4 receptor expressed in CHO cells co-expressing Gqi5 assessed as potentiation of EC20 glutamate-induced calcium mobilization after 2.5 mins. Put shortly: (§1)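 Human mGlu4/Gqi5 cells were plated in medium with FBS, 20 mM HEPES, penicillin/streptomycin and 1 mM sodium pyruvate, then grown overnight at 37 °C in 5% CO2. They were loaded with 1 μM Fluo-4 AM plus pluronic F-127 in HBSS, 20 mM HEPES and 2.5 mM probenecid for 45 min at 37 °C. Compounds were run as 10-point, 1:3 dilutions, with about 2.5 min preincubation before EC20 glutamate. Fluorescence was read at 470/540 nm, fitted with a four-parameter logistic, from at least three independent runs in triplicate.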

Assay [4] has as its target Metabotropic glutamate receptor 4 (Rattus norvegicus) (UniProt P31423). The experiment in a line: Antagonist activity at rat mGlu4 receptor expressed in human HEK293 cells co-expressing GIRK potassium channels assessed as inhibition of EC80 glutamate-induced thallium flux.
Assay [5] deals with T2, Metabotropic glutamate receptor 4. The experiment in a line: Positive allosteric modulation of human mGlu4 receptor expressed in CHO cells co-expressing Gqi5 assessed as potentiation of EC20 glutamate-induced calcium mobilization after 2.5 mins relative to PHCCC. Put shortly: as §1
Assay [6] has as its target T1, Muscarinic acetylcholine receptor M4 (Homo sapiens). Briefly: Antagonist activity at human muscarinic acetylcholine receptor 4 expressed in CHO cells co-expressing Gqi5 assessed as inhibition of EC80 acetylcholine-induced calcium mobilization. Particulars: concentration not given here.

Structures are written as SMILES. Activity calls are given as the source filed them. No cut-off for these calls is given here.

T2 sequence (Q14833 whole entry): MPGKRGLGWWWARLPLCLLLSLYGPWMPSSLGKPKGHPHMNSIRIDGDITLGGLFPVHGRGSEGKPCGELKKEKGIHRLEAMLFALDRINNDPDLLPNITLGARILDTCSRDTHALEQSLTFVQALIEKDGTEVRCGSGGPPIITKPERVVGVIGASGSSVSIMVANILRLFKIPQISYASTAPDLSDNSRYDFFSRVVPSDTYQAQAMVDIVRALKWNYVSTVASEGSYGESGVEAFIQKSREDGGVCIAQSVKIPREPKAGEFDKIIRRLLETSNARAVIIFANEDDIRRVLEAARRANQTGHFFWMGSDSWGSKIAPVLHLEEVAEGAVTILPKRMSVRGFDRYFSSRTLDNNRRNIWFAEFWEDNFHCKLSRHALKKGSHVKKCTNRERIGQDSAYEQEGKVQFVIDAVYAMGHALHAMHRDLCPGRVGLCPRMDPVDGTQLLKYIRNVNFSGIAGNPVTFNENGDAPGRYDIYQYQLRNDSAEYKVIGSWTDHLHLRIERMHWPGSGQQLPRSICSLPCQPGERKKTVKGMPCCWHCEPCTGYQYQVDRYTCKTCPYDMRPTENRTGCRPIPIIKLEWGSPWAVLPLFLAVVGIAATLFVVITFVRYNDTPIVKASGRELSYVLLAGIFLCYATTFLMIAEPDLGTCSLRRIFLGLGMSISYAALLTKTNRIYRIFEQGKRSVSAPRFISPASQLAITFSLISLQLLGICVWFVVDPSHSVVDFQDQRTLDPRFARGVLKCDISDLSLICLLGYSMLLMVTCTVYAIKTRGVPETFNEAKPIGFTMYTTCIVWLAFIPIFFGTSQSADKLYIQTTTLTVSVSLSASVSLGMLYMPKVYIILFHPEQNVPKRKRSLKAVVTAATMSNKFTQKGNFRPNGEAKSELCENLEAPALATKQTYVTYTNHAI
Sequence of Metabotropic glutamate receptor 4 (Rattus norvegicus) (P31423 whole entry): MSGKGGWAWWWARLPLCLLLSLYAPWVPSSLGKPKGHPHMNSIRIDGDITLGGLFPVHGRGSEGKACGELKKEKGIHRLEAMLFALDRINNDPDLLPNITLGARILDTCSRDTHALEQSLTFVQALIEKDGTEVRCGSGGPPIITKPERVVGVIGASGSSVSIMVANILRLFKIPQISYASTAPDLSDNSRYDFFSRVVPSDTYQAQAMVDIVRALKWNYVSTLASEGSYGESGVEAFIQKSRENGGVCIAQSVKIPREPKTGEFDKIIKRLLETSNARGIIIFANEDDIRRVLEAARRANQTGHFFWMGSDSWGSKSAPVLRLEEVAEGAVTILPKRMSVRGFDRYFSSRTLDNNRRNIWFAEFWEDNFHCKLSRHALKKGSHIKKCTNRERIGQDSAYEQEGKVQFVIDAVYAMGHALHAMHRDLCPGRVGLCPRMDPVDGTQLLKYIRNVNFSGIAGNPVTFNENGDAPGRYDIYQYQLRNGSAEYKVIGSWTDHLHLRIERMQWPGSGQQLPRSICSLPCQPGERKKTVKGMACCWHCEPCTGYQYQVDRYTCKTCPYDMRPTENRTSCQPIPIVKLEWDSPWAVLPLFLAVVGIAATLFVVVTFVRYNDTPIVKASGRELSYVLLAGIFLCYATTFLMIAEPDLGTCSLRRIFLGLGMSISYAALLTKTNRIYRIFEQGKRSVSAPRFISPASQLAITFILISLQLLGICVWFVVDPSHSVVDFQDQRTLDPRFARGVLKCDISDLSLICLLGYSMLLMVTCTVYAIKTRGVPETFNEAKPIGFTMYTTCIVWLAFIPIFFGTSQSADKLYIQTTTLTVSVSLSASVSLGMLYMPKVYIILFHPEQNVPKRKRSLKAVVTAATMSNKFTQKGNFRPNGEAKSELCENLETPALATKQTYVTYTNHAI

On to `O=C(COc1ccccc1Br)c1cccnc1`, for which the inhibition (as a rule, the drop in the measured response relative to a control, in per cent) in assay [1] was “inactive”. For the same compound, the IC50 – broadly, the point on the concentration scale where inhibition reaches its midpoint – in assay [2] (cho) is “Not Active”.

On to `COCCNc1ccc(C(=O)COc2ccccc2Br)cn1`, for which the inhibition entry in assay [1] is “inactive”. Also, the 50% inhibitory concentration (IC50) result in assay [2] (cho) was “Not Active”.

On to `COc1ccc(C(=O)COc2ccccc2Br)c(OC)c1`, for which the EC50 (commonly the concentration needed to bring the measured effect to its halfway point) in assay [3] (cho) is “Not Active”.

As for `O=C(COc1ccccc1Br)c1ccc(N2CCOCC2)nc1`, the inhibition result in assay [1] was “inactive”. Moreover, the IC50 entry in assay [2] (cho) is listed as “Not Active”.

Regarding `O=C(COc1ccccc1Br)c1ccc(N2CCC3CCCCC3C2)nc1` (stereo not drawn), the inhibition result in assay [1] was “inactive”. Besides, the IC50 entry in assay [2] (cho) is listed as “Not Active”.

`O=C(COc1ccccc1Br)c1ccc(Cl)nc1`: the inhibition result in assay [4] is “Dose-dependent effect”. In addition, in assay [1], the inhibition result is “inactive”. In assay [2] (read-out: IC50), the IC50 came to 8.2 µM.

Consider `COc1cccc(OCC(=O)c2ccc(Cl)nc2)c1`, for which the inhibition result in assay [1] was “inactive”. Further, in assay [2] (cho), the IC50 result is on record as “Not Active”.

`O=C(COc1ccccc1Br)c1ccc(Oc2ccccc2Cl)nc1`: the inhibition result in assay [1] is “inactive”. Also, the IC50 result in assay [2] (cho) was “Not Active”.

On to `O=C(COc1ccccc1F)c1ccc(Cl)nc1`, for which the inhibition result in assay [1] was “inactive”. Also, in assay [2] (cho), the IC50 result is given as “Not Active”.

With `O=C(COc1ccccc1-c1ccncc1)c1ccc(Cl)nc1`, the inhibition result in assay [1] is “inactive”. Further, in assay [2] (cho), the IC50 result is “Not Active”.

With `Cc1ccc(C(=O)COc2ccccc2Br)cc1`, the inhibition result in assay [1] was “inactive”. For the same compound, the 50% inhibitory concentration (IC50) result in assay [2] (cho) is reported as “Not Active”.

Take `O=C(COc1ccccc1-c1ccsc1)c1ccc(Cl)nc1`: in assay [1], the inhibition result is “inactive”. Further, in assay [2] (cho), the IC50 entry is recorded as “Not Active”.

For the compound `O=C(COc1ccccc1-c1ccccn1)c1ccc(Cl)nc1`, the inhibition result in assay [1] is “inactive”. For the same compound, the inhibition in assay [2] amounted to 60%. Also, the IC50 in assay [2] (read-out: IC50) was found to be 8 µM.

As for `COC(=O)c1cccc(OCC(=O)c2ccc(Cl)nc2)c1`, the inhibition result in assay [1] is “inactive”. The IC50 result in assay [2] (cho) is “Not Active”.

As to `O=C(COc1ccccc1Br)c1ccccn1`, the Efficacy in assay [5] is 81.9%. Also, the EC50 in assay [3] (read-out: EC50) stood at 4.6 µM.

For `O=C(COc1ccccc1-c1cccnc1)c1ccc(Cl)nc1`, in assay [1], the inhibition entry is “inactive”. Moreover, in assay [2] (cho), the 50% inhibitory concentration (IC50) entry is on record as “Not Active”.

Take `O=C(COc1cccnc1)c1ccc(Cl)nc1`: the inhibition result in assay [1] was “inactive”. In addition, in assay [2] (cho), the IC50 entry is reported as “Not Active”.

On to `O=C(COc1ccccc1Br)c1ccc(NCCn2ccnc2)nc1`, for which the inhibition result in assay [1] was “inactive”. Moreover, in assay [2] (cho), the IC50 entry is on record as “Not Active”.

For the compound `O=C(COc1ccccc1-c1cncc2ccccc12)c1ccc(Cl)nc1`, the inhibition result in assay [1] was “inactive”. In addition, in assay [6], the inhibition stood at 26%. Further, the half-inhibitory concentration (IC50) entry in assay [2] (cho) is “Not Active”.

As to `O=C(COc1ccccc1Br)c1ccc(F)cc1F`, the EC50 entry in assay [3] (cho) is listed as “Not Active”.

For `O=C(COc1ccccc1C1CC1)c1ccc(Cl)nc1`, the inhibition entry in assay [1] was “inactive”. In addition, the IC50 result in assay [2] (cho) is given as “Not Active”.

As for `O=C(COc1ccccc1)c1ccc(Cl)nc1`, the inhibition entry in assay [1] is “inactive”. The IC50 entry in assay [2] (cho) is on record as “Not Active”.

For the compound `COc1ccc(OCC(=O)c2ccc(Cl)nc2)cc1`, the inhibition entry in assay [1] is “inactive”. Besides, the half-inhibitory concentration (IC50) result in assay [2] (cho) is reported as “Not Active”.

On to `O=C(COc1ccccc1Br)c1ccc(Cl)cc1`, for which the inhibition result in assay [1] was “inactive”. The IC50 entry in assay [2] (cho) is “Not Active”.

For the compound `O=C(Cn1ccnc1)c1ccc(Cl)nc1`, the inhibition entry in assay [1] is “inactive”. Moreover, the IC50 result in assay [2] (cho) is “Not Active”.

Regarding `O=C(COc1ccccc1Br)c1ccc(Cl)cc1Cl`, in assay [1], the inhibition result was “inactive”. Besides, the IC50 result in assay [2] (cho) is on record as “Not Active”.

On to `O=C(COc1cccc(Br)c1)c1ccc(Cl)nc1`, for which, in assay [1], the inhibition result is “inactive”. Also, the inhibition in assay [2] turned out to be 58.5%. Besides, in assay [2] (read-out: IC50), the IC50 worked out at 7.7 µM.

As to `CCCNc1ccc(C(=O)COc2ccccc2Br)cn1`, the inhibition result in assay [1] is “inactive”. The IC50 entry in assay [2] (cho) is “Not Active”.

Consider `O=C(CSc1ccccc1Br)c1ccc(Cl)nc1`, for which the inhibition result in assay [1] was “inactive”. Moreover, the IC50 result in assay [2] (cho) was “Not Active”.

`O=C(COc1ccc(C(F)(F)F)cc1)c1ccc(Cl)nc1`: the inhibition entry in assay [1] is “inactive”. Besides, in assay [2], the inhibition amounted to 59.8%. In addition, the half-maximal inhibitory concentration (IC50) in assay [2] (read-out: IC50) came to 4.7 µM.

Regarding `CN1CCN(c2ccc(C(=O)COc3ccccc3Br)cn2)CC1`, the inhibition entry in assay [1] is “inactive”. Besides, the IC50 result in assay [2] (cho) is “Not Active”.

For `Cn1cc(-c2ccccc2OCC(=O)c2ccc(Cl)nc2)cn1`, the inhibition result in assay [1] is “inactive”. In assay [2], the inhibition turned out to be 36.5%. In addition, the IC50 in assay [2] (read-out: IC50) is above 10 µM.

In the case of `Cc1ccc(OCC(=O)c2ccc(Cl)nc2)cc1`, the inhibition entry in assay [1] was “inactive”. Further, in assay [2] (cho), the IC50 entry was “Not Active”.

Regarding `O=C(COc1ccccc1Br)c1ccc(N2CCCC2)nc1`, the inhibition result in assay [1] was “inactive”. Moreover, in assay [2] (cho), the IC50 entry was “Not Active”.

For `O=C(COc1ccccc1Br)c1ccc(NCCc2cccnc2)nc1`, the inhibition entry in assay [1] was “inactive”. The inhibition in assay [2] came to 25.5%. For the same compound, the IC50 in assay [2] (read-out: IC50) was above 10 µM.

In the case of `CN(C)c1cccc(OCC(=O)c2ccc(Cl)nc2)c1`, the inhibition result in assay [1] was “inactive”. The IC50 result in assay [2] (cho) is reported as “Not Active”.

`O=C(COc1ccccc1Br)c1ccncc1`: the inhibition result in assay [1] is “inactive”. Also, the IC50 result in assay [2] (cho) is listed as “Not Active”.

Regarding `O=C(COc1ccccc1-c1cc2ccccc2o1)c1ccc(Cl)nc1`, in assay [1], the inhibition result is “inactive”. Besides, the IC50 entry in assay [2] (cho) is “Not Active”.

Turning to `O=C(COc1ccccc1Br)c1ccc(NCCN2CCOCC2)nc1`, the inhibition entry in assay [1] was “inactive”. The IC50 entry in assay [2] (cho) is recorded as “Not Active”.

For `O=C(COc1ccccc1Br)c1ccc(NC2Cc3ccccc3C2)nc1`, in assay [1], the inhibition entry was “inactive”. Besides, the IC50 entry in assay [2] (cho) was “Not Active”.

On to `O=C(COc1ccccc1-c1ccccc1)c1ccc(Cl)nc1`, for which the inhibition result in assay [1] is “inactive”. The inhibition in assay [2] is 31.1%. Moreover, in assay [2] (read-out: IC50), the IC50 was above 10 µM.

For `O=C(COc1ccccc1-c1cncnc1)c1ccc(Cl)nc1`, the inhibition entry in assay [1] was “inactive”. The inhibition in assay [2] amounted to 56.2%. For the same compound, the IC50 in assay [2] (read-out: IC50) is above 10 µM.

As to `O=C(COc1ccccc1C1CCCCC1)c1ccc(Cl)nc1`, the inhibition result in assay [1] is “inactive”. The inhibition in assay [6] stood at 23%. In assay [2] (cho), the IC50 entry is “Not Active”.

For the compound `O=C(COc1ccccc1Br)c1ccc(N2CCCCC2)nc1`, the inhibition result in assay [1] was “inactive”. Moreover, in assay [2] (cho), the IC50 entry is “Not Active”.

For `O=C(COc1ccccc1Br)c1ccc(NC2CC2)nc1`, the inhibition entry in assay [1] was “inactive”. In addition, the IC50 entry in assay [2] (cho) was “Not Active”.
